Bioassay records as filed in PubChem.
Only some compounds are listed: those with a hit (about 3.5% of all), similar ones and a draw of the others.
MrgX1 antagonist: human MrgX1 receptor antagonism, primary screen | Q96LB2 | MRGX1-HEK293 calcium flux, Fluo-4, BAM8-22 antagonism; active compounds read low | AID 588676 | B-score at 10 µM | hit rate 1.3% among 310,000;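 active means calcium-response B-score plate-corrected more than 3 library SD below zero, starting fluorescence within 5 deviations, no agonist response on first addition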;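 further: peak minus trough fluorescence over baseline after final BAM8-22 challenge near maximal dose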
Target sequence (Q96LB2 whole entry, looked up): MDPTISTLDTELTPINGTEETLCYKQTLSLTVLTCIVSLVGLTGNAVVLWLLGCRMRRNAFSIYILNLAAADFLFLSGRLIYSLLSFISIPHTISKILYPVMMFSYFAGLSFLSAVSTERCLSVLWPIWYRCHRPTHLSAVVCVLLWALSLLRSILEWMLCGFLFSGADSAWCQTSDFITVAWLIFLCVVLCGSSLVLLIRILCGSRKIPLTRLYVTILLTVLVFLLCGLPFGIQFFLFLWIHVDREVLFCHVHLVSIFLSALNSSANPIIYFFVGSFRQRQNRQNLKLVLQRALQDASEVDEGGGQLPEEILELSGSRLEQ
RGS4 inh: human RGS4 inhibition. AID 463165. hit rate 0.45% among 310,000. B-score at 10 µM. HEK293 M3R/RGS4 inducible, Fluo-4 calcium flux; active compounds read high; triggered by carbachol at its EC20;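 active means B-score, a plate-corrected calcium signal, over three deviations above library mean, with baseline fluorescence within five deviations of library mean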;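 further: RGS4 expression induced by doxycycline in cells with stable M3 receptor; B-score is computed from the integrated fluorescence ratio over baseline after carbachol; higher B-score means a larger calcium signal and so more RGS4 inhibition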
Target sequence (P49798 whole entry, looked up): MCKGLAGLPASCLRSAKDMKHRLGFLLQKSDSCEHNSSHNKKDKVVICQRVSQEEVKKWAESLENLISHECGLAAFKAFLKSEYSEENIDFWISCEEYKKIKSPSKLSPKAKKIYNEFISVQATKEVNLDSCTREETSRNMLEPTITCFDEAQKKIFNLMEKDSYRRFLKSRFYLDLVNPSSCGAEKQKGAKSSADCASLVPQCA
MrgX1 agonist: agonists of human MrgX1 receptor; MrgX1-HEK293 cells, Fluo-4 calcium fluorescence, agonist mode; active compounds read high; B-score at 10 µM; hit rate 0.44% among 310,000; Q96LB2;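 active means calcium response B-score plate-corrected fluorescence ratio at least 3 library SD, with starting fluorescence B-score inside 5 SD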
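System: HEK293 cells stably expressing human MrgX1 receptor; Dosing: test compound in the initial addition of three; Schedule: overnight plating, then 30 min 37 °C plus 30 min room-temperature dye loading; Detection: kinetic calcium dye fluorescence, Fluo-4 NW; Controls: per-plate positive and negative controls for Z′ factor.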
MrgX1 allo act: human MrgX1 positive allosteric modulation, primary screen. Q96LB2. MrgX1-HEK293, Fluo-4 calcium flux, FDSS; active compounds read high. B-score at 10 µM. hit rate 0.63% among 310,000. AID 588675;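 active means plate-corrected calcium response at least 3 library SD above typical, normal starting fluorescence, not activating the receptor alone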;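 further: compound read alongside a low EC10 to EC30 dose of BAM8-22 agonist; peak minus trough fluorescence over baseline measured at the second addition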
RGS4 act: RGS4 potentiation or activation. HEK293 M3R/inducible RGS4, carbachol calcium flux Fluo4; active compounds read low. B-score at 10 µM. hit rate 0.92% among 310,000;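 active means B-score of the integrated calcium signal more than 4 SD below the library mean, with starting fluorescence not abnormally high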;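 further: negative B-score means reduced calcium response which marks RGS4 activation or potentiation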
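Also added: carbachol at ECmax as muscarinic agonist stimulus; Assay system: HEK293 cells with stable M3R and inducible RGS4; Timing: overnight RGS4 induction, 30 min dye load 37 °C, 20 min compound RT; Measured by: Fluo4-AM (2 µM) calcium-flux fluorescence, kinetic read.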
MrgX1 allo conf: human MrgX1 positive allosteric modulation, re-confirmation | shares compounds with MrgX1 allo act | MrgX1-HEK293, Fluo-4 calcium fluorescence, FDSS | activation (ratio percentage), % at 10 µM | hit rate 13% among 1,200;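 active means ratio at least 3 SD above the weak peptide control, stable starting fluorescence, no direct agonism earlier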;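 further: compound followed by low BAM8-22 agonist challenge near EC20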
HEK293 Ca flux: counter-screen for MrgX1 antagonists: effect in parental HEK293 cells. shares compounds with MrgX1 antagonist. Fluo-4 calcium fluorescence, FDSS. fluorescence ratio F(max-min)/F0 at 10 µM. hit rate 2% among 4,000. AID 624111;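 active means duplicate-averaged calcium fluorescence ratio at least three times the standard deviation of buffer wells, a nonspecific response in parental cells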
HEK293 Ca counter: MrgX1 allosteric activator counter-screen hit in parental HEK293 cells. shares compounds with MrgX1 antagonist. parental HEK293 calcium flux, Fluo-4 fluorescence ratio; active compounds read high. fluorescence ratio F(max-min)/F0 at 10 µM. hit rate 0.4% among 4,000. AID 624114;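 active means calcium fluorescence ratio, averaged over duplicates, at least 3 SD of the buffer-well ratio, meaning a nonspecific response in receptor-free cells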;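 further: untransfected parental HEK293 lacking MrgX1 used as counterscreen for MrgX1 allosteric activators; fluorescence change taken during the second addition on a kinetic imager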
HEK293 Ca cntr2: counter-screen for MrgX1 activators: effect in parental HEK293 cells. AID 624115. shares compounds with MrgX1 antagonist. hit rate 8.7% among 4,000. fluorescence ratio F(max-min)/F0 at 10 µM. Fluo-4 calcium fluorescence (FDSS); active compounds read high;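 active means calcium fluorescence ratio at least three times the spread of buffer wells, meaning a non-specific response in parental cells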
Numbers without * were called inactive; i = inactive; . = no result shown.

SMILES	MrgX1 antagonist	RGS4 inh	MrgX1 agonist	MrgX1 allo act	RGS4 act	MrgX1 allo conf	HEK293 Ca flux	HEK293 Ca counter	HEK293 Ca cntr2
O=C(Cn1cc2c(n1)CCCC2)Nc1ccccc1Cl	i	i	i	13*	i	i	i	i	86*
COC(=O)c1ccc(Nc2ccc3nonc3c2[N+](=O)[O-])cc1	i	i	i	i	i	.	.	.	.
CCOC(=O)c1c(-c2ccc(C)cc2)csc1NC(=O)C1CCCO1 (centres undefined)	i	i	i	13*	i	19%*	i	i	i
C/C(CC(=O)Nc1cccc(Cl)c1C)=N\NC(=O)Cc1csc(N)n1	i	i	i	i	i	.	.	.	.
CC(=O)c1cc(CC=C(C)C)c(O)cc1O	i	i	i	9.9*	i	i	i	i	i
CS(=O)(=O)N(CC(=O)N1CCN(c2cccc(Cl)c2)CC1)c1cccc(F)c1	i	i	i	8.2*	i	i	i	i	i
Cc1c(-c2nc(N)nc(Nc3ccccc3)n2)oc2ccccc12	i	i	i	20*	i	i	i	i	i
COc1ccc(CNC(=O)C2(CC3CC(c4ccccc4)=NO3)CCNCC2)cc1 (centres undefined)	i	i	i	i	i	.	.	.	.
CC(CCc1ccccc1)NC(=O)COC(=O)c1cccc(N(C)C)c1 (centres undefined)	i	i	i	i	i	.	.	.	.
COc1ccc(Oc2nc(C)nc3c2oc2ccccc23)cc1	i	i	i	14*	i	27%*	i	i	i
CC(=Nc1ccc(O)cc1)c1sc2ccccc2c1O	i	i	i	39*	i	i	i	i	i
C=C1CCC2[C@](C)(CO)[C@H](O)CC[C@@]2(C)[C@@H]1C/C=C1\C(=O)OC[C@H]1O (some centres undefined)	i	i	i	i	i	.	.	.	.
CC1=NN(C(N)=S)C(=O)C1N=Nc1ccccc1C(=O)O (centres undefined)	i	i	i	i	i	.	.	.	.
OCC1CCCN(c2ncnc3scc(-c4ccccc4)c23)C1 (centres undefined)	i	i	i	6.5*	i	i	i	i	i
COc1ccccc1NS(=O)(=O)c1cc(-c2cnc(C3CC3)o2)ccc1C	i	i	i	14*	i	i	i	i	i
COc1ccc(CNC(=S)Nc2ccccc2)cc1	i	i	i	i	i	.	.	.	.
N#CC1=C(N)OC2=C(CCc3ccccc32)C1c1ccccc1 (centres undefined)	i	i	i	9.7*	i	i	i	i	i
CCN(CC(=O)Nc1c(F)cccc1F)C(=O)c1ccc(C(F)(F)F)cc1	i	i	i	8.1*	i	i	i	i	i
COCCN1Cc2cccc(C(=O)Nc3cccnc3)c2C1=O	i	.	i	i	.	.	.	.	.
O=C(Nc1cc(-c2ccccc2)nn1-c1ccccc1)c1ccccc1F	i	.	i	i	.	.	.	.	.
N#Cc1ccc(-c2ccco2)nc1SCC(=O)c1ccc(Cl)cc1	i	i	i	8.4*	i	i	0.48*	i	i
CCc1ccc(/C=N/NC(=O)Cc2cccn2C)cc1	i	i	i	27*	i	13%*	i	i	i
CCOc1ccc(C(=O)NCC(=O)OCC(=O)N2CCC(C)CC2)cc1	i	i	i	8*	i	i	i	i	i
Cc1cccc(-c2nnc(SCC(=O)NC3CC3)n2C)c1	i	i	i	i	i	.	.	.	.
CCn1cc(/C=C(\NC(=O)c2ccccc2OC)C(=O)N2CCN(C)CC2)c2ccccc21	i	i	i	i	i	.	.	.	.
SMILES	MrgX1 antagonist	RGS4 inh	MrgX1 agonist	MrgX1 allo act	RGS4 act	MrgX1 allo conf	HEK293 Ca flux	HEK293 Ca counter	HEK293 Ca cntr2
O=C(Nc1scc(-c2ccccc2)c1C(=O)O)c1ccco1	i	i	i	i	i	.	.	.	.
COc1ccc(-c2cc(C(=O)N3CCN(c4ncccn4)CC3)c3ccccc3n2)c(OC)c1	i	i	i	7.4*	i	i	i	i	71*
CCc1ccc(OCC(=O)NC2CCCCC2)c(Br)c1	i	i	i	8.3*	i	i	i	i	i
Oc1c(Br)cc(Cl)cc1C=Nc1ccccc1Br	i	i	i	i	i	.	.	.	.
O=C(NCc1cccnc1)C(=O)NCC1OCCN1S(=O)(=O)c1cc(F)ccc1F (centres undefined)	i	i	i	16*	i	i	i	i	i
COC(=O)c1cc(C(=O)OC)n(Cc2ccc(F)cc2)n1	i	i	i	i	i	.	.	.	.
CCOc1ccc(OCCCC(=O)N(C)CC(=O)Nc2ccc(N3CCOCC3)cc2)cc1	i	i	i	i	i	.	.	.	.
CCOC(=O)C1(Cc2ccccc2C)CCCN(C(=O)c2ccccn2)C1 (centres undefined)	i	i	i	i	i	.	.	.	.
C=C/C(C)=C/C[C@H]1C(=C)CCC2[C@](C)(C(=O)O)CCC[C@@]21C (some centres undefined)	i	.	i	7.4*	.	i	i	i	i
CCN1CCN(CC(=O)Nc2ccc(Cl)c(Cl)c2)C(=O)C1=O	i	i	i	7.7*	i	i	i	i	i
OCCC#Cc1c(-c2ccsc2)sc2ccccc12	i	i	i	i	i	.	.	.	.
COc1ccccc1OCc1nnc(SCC(=O)Nc2nnc(C3CC3)s2)n1C	i	i	i	i	i	.	.	.	.
O=C(NCCCN1CCOCC1)c1ccc(CSc2ccc(Cl)cc2)cc1	i	i	i	9.1*	i	i	i	i	i
COC(=O)c1c(-c2ccc(F)cc2)csc1NC(=O)c1ccco1	i	i	i	22*	i	22%*	i	i	i
Cc1ccc(NC(=O)CN(C)C(=O)Cc2c(Cl)cccc2Cl)cc1	i	i	i	i	i	.	.	.	.
CS/C(=N\S(=O)(=O)c1ccccc1)c1ccccc1	i	i	i	i	i	.	.	.	.
CC(C)(C)Sc1ccc2nc3c(n2c1)CCCC3	i	i	i	16*	i	i	i	i	i
